Measurements taken from ChEMBL document CHEMBL1777749, “4-Aminothiazolyl analogs of GE2270 A: design, synthesis and evaluation of imidazole analogs” (2011).
Converted amounts (≈) assume the structure as drawn.

Experiments:
Type in all cases: functional
[1] = tested on: Enterococcus faecalis; assay: Antimicrobial activity against Enterococcus faecalis ATCC 29212 by CLSI method
[2] = tested on: Enterococcus faecium; assay: Antimicrobial activity against Enterococcus faecium 7130724 by CLSI method
[3] = tested on: Staphylococcus aureus; assay: Antimicrobial activity against methicillin-resistant Staphylococcus aureus clinical isolate obtained from pharyngeal smear by CLSI method
Method in brief: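 MIC by dilution susceptibility testing per CLSI M07-A8, for bacteria that grow aerobically. Strain: MRSA clinical isolate AKH Vienna A4.018, from a pharyngeal smear. Tested compounds were >95% pure by LCUV, LCMS and ¹H NMR.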

[4] = tested on: Streptococcus pyogenes; assay: Antimicrobial activity against Streptococcus pyogenes ATCC BAA-595 by CLSI method
[5] = tested on: Escherichia coli; assay: Inhibition of protein synthesis in Escherichia coli S30 extract at 2 uM by luciferase assay relative to control

With `CNC(=O)C[C@@H]1NC(=O)c2csc(n2)-c2ccc(-c3nc(C4=N[C@H](C(=O)N5CCC[C@H]5C(N)=O)CO4)cs3)nc2-c2csc(n2)-c2csc(n2)[C@H]([C@@H](O)c2ccccc2)NC(=O)CNC(=O)c2nc(sc2COC)[C@H](C(C)C)NC(=O)c2nc1sc2C` the MIC [1] was 0.5 µg/mL (≈ 0.387 µM), the MIC [2] was 0.25 µg/mL (≈ 0.194 µM) and the MIC [3] was 0.25 µg/mL (≈ 0.194 µM). The MIC [4] was 1 µg/mL (≈ 0.775 µM) and the inhibition at 2 µM [5] was 61%.

`CNC(=O)C[C@@H]1NC(=O)c2csc(n2)-c2ccc(-c3nc(-n4cnc(C(=O)O)c4)cs3)nc2-c2csc(n2)-c2csc(n2)[C@H]([C@@H](O)c2ccccc2)NC(=O)CNC(=O)c2nc(sc2COC)[C@H](C(C)C)NC(=O)c2nc1sc2C` showed an MIC [1] of 4 µg/mL (≈ 3.36 µM), an MIC [2] of over 32 µg/mL and an MIC [3] of 4 µg/mL (≈ 3.36 µM). For the same molecule, the MIC [4] was over 32 µg/mL and the inhibition at 2 µM [5] was 0%.

For `CNC(=O)C[C@@H]1NC(=O)c2csc(n2)-c2ccc(-c3nc(-n4cnc(C(=O)N5CCC[C@H]5C(=O)O)c4)cs3)nc2-c2csc(n2)-c2csc(n2)[C@H]([C@@H](O)c2ccccc2)NC(=O)CNC(=O)c2nc(sc2COC)[C@H](C(C)C)NC(=O)c2nc1sc2C`, the MIC [1] was 8 µg/mL (≈ 6.21 µM), the MIC [2] was over 32 µg/mL and the MIC [3] was 8 µg/mL (≈ 6.21 µM). It also gave an MIC [4] of over 32 µg/mL and an inhibition at 2 µM [5] of 53%.

`CNC(=O)C[C@@H]1NC(=O)c2csc(n2)-c2ccc(-c3nc(-n4cnc(C(=O)NCC(=O)O)c4)cs3)nc2-c2csc(n2)-c2csc(n2)[C@H]([C@@H](O)c2ccccc2)NC(=O)CNC(=O)c2nc(sc2COC)[C@H](C(C)C)NC(=O)c2nc1sc2C` gave an MIC [1] of 8 µg/mL (≈ 6.41 µM), an MIC [2] of 32 µg/mL (≈ 25.6 µM) and an MIC [3] of 4 µg/mL (≈ 3.2 µM). The MIC [4] was over 32 µg/mL and the inhibition at 2 µM [5] was 64%.
